Results published in ChEMBL document CHEMBL1124216, “A novel class of potential central nervous system agents. 3-Phenyl-2-(1-piperazinyl)-5H-1-benzazepines” (1988).

Legend:
Format in all cases: functional
Mus musculus [1] = test: Antiexploratory activity (EXPL) of mice determined by an antimex activity meter, 100 mg/kg of dose was administered perorally; No inhibition; conditions: route oral
Mus musculus [2] = test: Antitremorine activity(TRM) of mice after peroral administration of 100 mg/kg of compound; No inhibition; conditions: route oral
Mus musculus [3] = test: Antireserpine activity (RES) of mice after peroral administration of 100 mg/kg of compound; No inhibition; conditions: route oral
Mus musculus [4] = test: Antimaximal electroshock seizure (MES) activity in mice after peroral administration of 100 mg/kg of compound; 5/5; conditions: route oral
Mus musculus [5] = test: Antireserpine activity (RES) of mice after peroral administration of 100 mg/kg of compound; Slight inhibition (31-50%); conditions: route oral
Mus musculus [6] = test: Antimaximal electroshock seizure (MES) activity in mice after peroral administration of 100 mg/kg of compound; 0/5; conditions: route oral
Mus musculus [7] = test: Antitremorine activity(TRM) of mice after peroral administration of 100 mg/kg of compound; Moderate inhibition (51-71%); conditions: route oral
Mus musculus [8] = test: Antitremorine activity(TRM) of mice after peroral administration of 100 mg/kg of compound; Slight inhibition (31-50%); conditions: route oral
Mus musculus [9] = test: Antiexploratory activity (EXPL) of mice determined by an antimex activity meter, 50 mg/kg of dose was administered perorally; No inhibition; conditions: route oral
Mus musculus [10] = test: Antipentylene tetrazole activity was determined in mice when administered perorally; conditions: po
Summary of the method: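 Groups of five male Std-ddY mice received compound orally in 0.5% tragacanth, then pentylenetetrazole 175 mg/kg ip. Blockade of the tonic extensor component scored as anticonvulsant. ED50 was the dose protecting 50% of animals (Litchfield-Wilcoxon).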

Mus musculus [11] = test: Antimaximal electroshock seizure activity was determined in mice when administered perorally; conditions: po

Structure (SMILES)	inhibition in vivo at 100 mg/kg (Mus musculus [1]) [%]	inhibition in vivo at 100 mg/kg (Mus musculus [2]) [%]	inhibition in vivo at 100 mg/kg (Mus musculus [3]) [%]	Activity (Mus musculus [6])	further results
NC(=O)N1CCN(C2=Nc3ccc(Br)cc3CC=C2c2ccccc2)CC1	< 30	< 30	< 30	–	Activity (Mus musculus [4]): 5
Brc1ccc2c(c1)CC=C(c1ccccc1)C(N1CCCCC1)=N2	< 30	< 30	–	0	inhibition in vivo at 100 mg/kg (Mus musculus [5]): 31%
C1=C(c2ccccc2)C(N2CCN(Cc3ccccc3)CC2)=Nc2ccccc2C1	< 30	< 30	–	0	–
Clc1ccc(C2=CCc3ccc(Cl)cc3N=C2N2CCNCC2)cc1.O=C(O)/C=C/C(=O)O	< 30	–	–	0	inhibition in vivo at 100 mg/kg (Mus musculus [7]): 51%; inhibition in vivo at 100 mg/kg (Mus musculus [5]): 31%
CCCc1ccc2c(c1)CC=C(c1ccccc1)C(N1CCN(CC)CC1)=N2.O=C(O)/C=C/C(=O)O	< 30	< 30	< 30	0	–
C1=C(c2ccccc2)C(N2CCNCC2)=Nc2ccccc2C1.O=C(O)/C=C/C(=O)O	< 30	< 30	< 30	0	–
C=CCN1CCN(C2=Nc3ccc(Br)cc3CC=C2c2ccccc2)CC1	< 30	< 30	–	0	inhibition in vivo at 100 mg/kg (Mus musculus [5]): 31%
CCN1CCN(C2=Nc3ccc(C(C)C)cc3CC=C2c2ccccc2)CC1.O=C(O)/C=C/C(=O)O	< 30	–	< 30	0	inhibition in vivo at 100 mg/kg (Mus musculus [8]): 31%
O=C(O)/C=C/C(=O)O.OCCN1CCN(C2=Nc3ccccc3CC=C2c2cccc(C(F)(F)F)c2)CC1	< 30	< 30	–	0	–
CN1CCN(C2=Nc3ccccc3CC=C2c2cccc(C(F)(F)F)c2)CC1.O=C(O)/C=C/C(=O)O	< 30	< 30	–	0	–
O=C(CN1CCN(C2=Nc3ccc(Br)cc3CC=C2c2ccccc2)CC1)c1ccccc1	< 30	< 30	< 30	0	–
COc1ccc(CN2CCN(C3=Nc4ccc(Br)cc4CC=C3c3ccccc3)CC2)cc1	< 30	< 30	< 30	0	–
Brc1ccc2c(c1)CC=C(c1ccccc1)C(N1CCNCC1)=N2.O=C(O)/C=C/C(=O)O	< 30	–	–	0	inhibition in vivo at 100 mg/kg (Mus musculus [5]): 31%
Fc1ccc(C2=CCc3ccccc3N=C2N2CCN(Cc3ccccc3)CC2)cc1	–	–	–	–	inhibition in vivo at 50 mg/kg (Mus musculus [9]): < 30%
C1=C(c2ccccc2)C(N2CCN(c3ccccc3)CC2)=Nc2ccccc2C1	< 30	< 30	< 30	0	–
OCCN1CCN(C2=Nc3ccc(Br)cc3CC=C2c2ccccc2)CC1	< 30	< 30	< 30	–	ED50 (Mus musculus [10]): 13.2 mg/kg; Activity (Mus musculus [4]): 5; ED50 (Mus musculus [11]): 14.6 mg/kg
Clc1ccccc1C1=CCc2cc(Br)ccc2N=C1N1CCNCC1.O=C(O)/C=C/C(=O)O	< 30	< 30	< 30	0	–
Clc1ccc2c(c1)CC=C(c1ccccc1)C(N1CCN(Cc3ccccc3)CC1)=N2	< 30	< 30	–	0	inhibition in vivo at 100 mg/kg (Mus musculus [5]): 31%
CC(C)c1ccc2c(c1)CC=C(c1ccccc1)C(N1CCN(C)CC1)=N2.O=C(O)/C=C/C(=O)O	< 30	–	< 30	0	inhibition in vivo at 100 mg/kg (Mus musculus [7]): 51%
O=C(CCN1CCN(C2=Nc3ccc(Br)cc3CC=C2c2ccccc2)CC1)c1ccccc1	< 30	< 30	< 30	0	–
